Data: ChEMBL document CHEMBL1129454, “HIV protease inhibitory bis-benzamide cyclic ureas: a quantitative structure-activity relationship analysis” (J Med Chem, 1996)

Legend:
[1] = tested on: Human immunodeficiency virus 1; assay: The concentration required to inhibit HIV-1 RNA synthesis by 90%. Viral RNA quantified by a sandwich hybridization assay; format: functional
Summary of the method: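 Susceptible T-cell lines grown in individual microtiter wells were infected with HIV. Cell-associated viral RNA was measured by RNA hybridization 3 days after infection. […] Assay SD was <±37%. Cytotoxicity was scored separately by tetrazolium dye metabolism, because RNA assay results are valid only at non-cytotoxic doses.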

[2] = biological target: T1, Human immunodeficiency virus type 1 protease (Human immunodeficiency virus 1, UniProt Q72874); assay: Binding affinity for HIV-1 protease
Summary of the method: (§1)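 Cleavage products were separated by anion-exchange HPLC and the product quantified by fluorescence. Each compound was assayed at least twice and the mean reported; assay SD <±40%.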

[3] = biological target: T1, Human immunodeficiency virus type 1 protease; assay: Inhibitory activity against HIV-1 protease; summary of the method: as §1

O=C(Nc1ccc(Br)cn1)c1cccc(CN2C(=O)N(Cc3cccc(C(=O)Nc4ccc(Br)cn4)c3)[C@H](Cc3ccccc3)[C@H](O)[C@@H](O)[C@H]2Cc2ccccc2)c1
IC90 ([1]; Human immunodeficiency virus 1): 28.2 nM | Ki [2]: 0.04 nM | Ki [3]: 0.035 nM

CNC(=O)c1cccc(CN2C(=O)N(Cc3cccc(C(=O)NC)c3)[C@H](Cc3ccccc3)[C@H](O)[C@@H](O)[C@H]2Cc2ccccc2)c1 (stereo in doubt; 6)
IC90 [1]: 80.5 nM | Ki [2]: 0.06 nM | Ki [3]: 0.066 nM

Cc1cccnc1NC(=O)c1cccc(CN2C(=O)N(Cc3cccc(C(=O)Nc4ncccc4C)c3)[C@H](Cc3ccccc3)[C@H](O)[C@@H](O)[C@H]2Cc2ccccc2)c1
IC90 ([1]; Human immunodeficiency virus 1): 50.3 nM | Ki [2]: 0.26 nM | Ki [3]: 0.26 nM

Cc1cccc(NC(=O)c2cccc(CN3C(=O)N(Cc4cccc(C(=O)Nc5cccc(C)n5)c4)[C@H](Cc4ccccc4)[C@H](O)[C@@H](O)[C@H]3Cc3ccccc3)c2)n1
IC90 ([1]; Human immunodeficiency virus 1): 3.2 nM | Ki [2]: 0.02 nM | Ki [3]: 0.02 nM

O=C(Nc1ccccc1)c1cccc(CN2C(=O)N(Cc3cccc(C(=O)Nc4ccccc4)c3)[C@H](Cc3ccccc3)[C@H](O)[C@@H](O)[C@H]2Cc2ccccc2)c1
IC90 ([1]; Human immunodeficiency virus 1): 510 nM | Ki [2]: 0.37 nM | Ki [3]: 0.43 nM

NC(=O)c1cccc(CN2C(=O)N(Cc3cccc(C(N)=O)c3)[C@H](Cc3ccccc3)[C@H](O)[C@@H](O)[C@H]2Cc2ccccc2)c1
IC90 ([1]; Human immunodeficiency virus 1): 709 nM | Ki [2]: 0.06 nM | Ki [3]: 0.039 nM

Cc1ccnc(NC(=O)c2cccc(CN3C(=O)N(Cc4cccc(C(=O)Nc5nccc(C)n5)c4)[C@H](Cc4ccccc4)[C@H](O)[C@@H](O)[C@H]3Cc3ccccc3)c2)n1
IC90 ([1]; Human immunodeficiency virus 1): 124 nM | Ki [2]: 0.12 nM | Ki [3]: 0.115 nM

Cc1cnc(NC(=O)c2cccc(CN3C(=O)N(Cc4cccc(C(=O)Nc5ncc(C)s5)c4)[C@H](Cc4ccccc4)[C@H](O)[C@@H](O)[C@H]3Cc3ccccc3)c2)s1
IC90 ([1]; Human immunodeficiency virus 1): 17.8 nM | Ki [3]: 0.014 nM

O=C(Nc1nncs1)c1cccc(CN2C(=O)N(Cc3cccc(C(=O)Nc4nncs4)c3)[C@H](Cc3ccccc3)[C@H](O)[C@@H](O)[C@H]2Cc2ccccc2)c1
IC90 ([1]; Human immunodeficiency virus 1): 51.3 nM | Ki [3]: 0.11 nM

N#CCNC(=O)c1cccc(CN2C(=O)N(Cc3cccc(C(=O)NCC#N)c3)[C@H](Cc3ccccc3)[C@H](O)[C@@H](O)[C@H]2Cc2ccccc2)c1
IC90 ([1]; Human immunodeficiency virus 1): 596 nM | Ki [2]: 0.063 nM | Ki [3]: 0.063 nM

O=C(Nc1cnccn1)c1cccc(CN2C(=O)N(Cc3cccc(C(=O)Nc4cnccn4)c3)[C@H](Cc3ccccc3)[C@H](O)[C@@H](O)[C@H]2Cc2ccccc2)c1
IC90 ([1]; Human immunodeficiency virus 1): 3.5 nM | Ki [2]: 0.02 nM | Ki [3]: 0.018 nM

CCCNC(=O)c1cccc(CN2C(=O)N(Cc3cccc(C(=O)NCCC)c3)[C@H](Cc3ccccc3)[C@H](O)[C@@H](O)[C@H]2Cc2ccccc2)c1
IC90 ([1]; Human immunodeficiency virus 1): 259 nM | Ki [2]: 0.28 nM | Ki [3]: 0.359 nM

O=C(Nc1ncc(Cl)cc1Cl)c1cccc(CN2C(=O)N(Cc3cccc(C(=O)Nc4ncc(Cl)cc4Cl)c3)[C@H](Cc3ccccc3)[C@H](O)[C@@H](O)[C@H]2Cc2ccccc2)c1
IC90 ([1]; Human immunodeficiency virus 1): 43 nM | Ki [2]: 0.24 nM | Ki [3]: 0.245 nM

CONC(=O)c1cccc(CN2C(=O)N(Cc3cccc(C(=O)NOC)c3)[C@H](Cc3ccccc3)[C@H](O)[C@@H](O)[C@H]2Cc2ccccc2)c1
IC90 ([1]; Human immunodeficiency virus 1): 214 nM | Ki [2]: 0.08 nM | Ki [3]: 0.045 nM

Cc1coc(NC(=O)c2cccc(CN3C(=O)N(Cc4cccc(C(=O)Nc5nc(C)co5)c4)[C@H](Cc4ccccc4)[C@H](O)[C@@H](O)[C@H]3Cc3ccccc3)c2)n1
IC90 ([1]; Human immunodeficiency virus 1): 59.6 nM | Ki [3]: 0.064 nM

O=C(NCC(F)(F)F)c1cccc(CN2C(=O)N(Cc3cccc(C(=O)NCC(F)(F)F)c3)[C@H](Cc3ccccc3)[C@H](O)[C@@H](O)[C@H]2Cc2ccccc2)c1
IC90 ([1]; Human immunodeficiency virus 1): 92.5 nM | Ki [2]: 0.21 nM | Ki [3]: 0.21 nM

O=C1N(Cc2ccc(CO)cc2)[C@H](Cc2ccccc2)[C@H](O)[C@@H](O)[C@@H](Cc2ccccc2)N1Cc1ccc(CO)cc1 [DMP-323]
IC90 ([1]; Human immunodeficiency virus 1): 115 nM

CNC(=O)c1cccc(CN2C(=O)N(Cc3cccc(C(=O)NC)c3)[C@H](Cc3ccccc3)[C@H](O)[C@@H](O)[C@H]2Cc2ccccc2)c1 (stereo in doubt; 31)
Ki [3]: 1.9 nM

O=C(NO)c1cccc(CN2C(=O)N(Cc3cccc(C(=O)NO)c3)[C@H](Cc3ccccc3)[C@H](O)[C@@H](O)[C@H]2Cc2ccccc2)c1
IC90 ([1]; Human immunodeficiency virus 1): 448 nM | Ki [2]: 0.02 nM | Ki [3]: 0.02 nM

O=C(Nc1ncc[nH]1)c1cccc(CN2C(=O)N(Cc3cccc(C(=O)Nc4ncc[nH]4)c3)[C@H](Cc3ccccc3)[C@H](O)[C@@H](O)[C@H]2Cc2ccccc2)c1
IC90 ([1]; Human immunodeficiency virus 1): 45.5 nM | Ki [3]: 0.014 nM

CCNC(=O)c1cccc(CN2C(=O)N(Cc3cccc(C(=O)NCC)c3)[C@H](Cc3ccccc3)[C@H](O)[C@@H](O)[C@H]2Cc2ccccc2)c1
IC90 ([1]; Human immunodeficiency virus 1): 139 nM | Ki [2]: 0.21 nM | Ki [3]: 0.21 nM

CC(C)(C)NC(=O)[C@@H]1C[C@@H]2CCCC[C@@H]2CN1C[C@@H](O)[C@H](Cc1ccccc1)NC(=O)[C@H](CC(N)=O)NC(=O)c1ccc2ccccc2n1
IC90 ([1]; Human immunodeficiency virus 1): 10.4 nM

O=C(Nc1cccnc1)c1cccc(CN2C(=O)N(Cc3cccc(C(=O)Nc4cccnc4)c3)[C@H](Cc3ccccc3)[C@H](O)[C@@H](O)[C@H]2Cc2ccccc2)c1
IC90 ([1]; Human immunodeficiency virus 1): 123 nM | Ki [2]: 0.29 nM | Ki [3]: 0.29 nM

O=C(Nc1ccccn1)c1cccc(CN2C(=O)N(Cc3cccc(C(=O)Nc4ccccn4)c3)[C@H](Cc3ccccc3)[C@H](O)[C@@H](O)[C@H]2Cc2ccccc2)c1
IC90 ([1]; Human immunodeficiency virus 1): 2.8 nM | Ki [2]: 0.01 nM | Ki [3]: 0.043 nM

O=C(Nc1nc2ccccc2[nH]1)c1cccc(CN2C(=O)N(Cc3cccc(C(=O)Nc4nc5ccccc5[nH]4)c3)[C@H](Cc3ccccc3)[C@H](O)[C@@H](O)[C@H]2Cc2ccccc2)c1
IC90 ([1]; Human immunodeficiency virus 1): 3.9 nM

CC(C)CN(C[C@@H](O)[C@H](Cc1ccccc1)NC(=O)O[C@H]1CCOC1)S(=O)(=O)c1ccc(N)cc1
IC90 ([1]; Human immunodeficiency virus 1): 46 nM

O=C(Nc1ncccn1)c1cccc(CN2C(=O)N(Cc3cccc(C(=O)Nc4ncccn4)c3)[C@H](Cc3ccccc3)[C@H](O)[C@@H](O)[C@H]2Cc2ccccc2)c1
IC90 ([1]; Human immunodeficiency virus 1): 220 nM | Ki [2]: 0.15 nM | Ki [3]: 0.152 nM

CC(C)c1nc(CN(C)C(=O)N[C@H](C(=O)N[C@@H](Cc2ccccc2)C[C@H](O)[C@H](Cc2ccccc2)NC(=O)OCc2cncs2)C(C)C)cs1 [RITONAVIR]
IC90 ([1]; Human immunodeficiency virus 1): 76 nM

CC(C)NC(=O)c1cccc(CN2C(=O)N(Cc3cccc(C(=O)NC(C)C)c3)[C@H](Cc3ccccc3)[C@H](O)[C@@H](O)[C@H]2Cc2ccccc2)c1
IC90 ([1]; Human immunodeficiency virus 1): 266 nM | Ki [2]: 0.58 nM | Ki [3]: 0.579 nM

O=C(Nc1nccs1)c1cccc(CN2C(=O)N(Cc3cccc(C(=O)Nc4nccs4)c3)[C@H](Cc3ccccc3)[C@H](O)[C@@H](O)[C@H]2Cc2ccccc2)c1
IC90 ([1]; Human immunodeficiency virus 1): 1.7 nM

O=C(Nc1nnc(C(F)(F)F)s1)c1cccc(CN2C(=O)N(Cc3cccc(C(=O)Nc4nnc(C(F)(F)F)s4)c3)[C@H](Cc3ccccc3)[C@H](O)[C@@H](O)[C@H]2Cc2ccccc2)c1
IC90 ([1]; Human immunodeficiency virus 1): 74.8 nM | Ki [3]: 0.18 nM

CC(C)(C)NC(=O)[C@@H]1CN(Cc2cccnc2)CCN1C[C@@H](O)C[C@@H](Cc1ccccc1)C(=O)NC1c2ccccc2C[C@H]1O (single isomer, unassigned)
IC90 ([1]; Human immunodeficiency virus 1): 50 nM

Cc1csc(NC(=O)c2cccc(CN3C(=O)N(Cc4cccc(C(=O)Nc5nc(C)cs5)c4)[C@H](Cc4ccccc4)[C@H](O)[C@@H](O)[C@H]3Cc3ccccc3)c2)n1
IC90 ([1]; Human immunodeficiency virus 1): 4.1 nM | Ki [3]: 0.025 nM
